Results from different studies.
Compare with care: the assays were run in different laboratories.

COc1nc(-c2cccc(-c3ccccc3)c2C)ccc1CNCCNC(=O)CCCCCCCCCCC(=O)N1CCN(CCNC(=O)c2cc3c(=O)n4cccc(C)c4nc3n(CCc3cccs3)c2=N)CC1  AUC(0-inf) (male Sprague-Dawley rat, plasma; intraperitoneal, 4 mg/kg): 2.45 µg·h/mL
COCC(=O)N1CCC[C@H](C(=O)NCc2nc(-c3ccccc3)cs2)C1  AUC (male Sprague-Dawley rat, plasma; oral, 3 mg/kg): 110 µM·h
COc1cccc2c(N3CCC(CCP(=O)(O)O)CC3)ncnc12  half-life (EMT6; female BALB/c, tumour; subcutaneous, 50 mg/kg, tumour-bearing): 6.6 h
C=C(CC(=O)OCOC(=O)OC(C)C)C(=O)O  Papp (PAMPA; 10 µM, 4 h, pH 7.4): < 10 nm/s
COCC(=O)N1CCC[C@H](C(=O)NCc2nc(-c3ccc(C#N)cc3)cs2)C1  AUC (male Sprague-Dawley rat, plasma; oral, 3 mg/kg): 120 µM·h
CN(Cc1cn(Cc2ccc(-c3nc4cc(-c5ccccc5)ccn4c3Nc3ccc(C(=O)O)cc3)cc2)nn1)c1cccc2c1C(=O)N(C1CCC(=O)NC1=O)C2=O (stereo not drawn)  CC50 (HCT-116; cell growth or viability; 72 h): 190 µM
C[C@H]1Oc2cc(cnc2N)-c2c(nn(C)c2C#N)CN(C)C(=O)c2ccc(F)cc21  AUC(0-t) (male Sprague-Dawley rat, plasma; oral, 5 mg/kg, single dose): 1.78 µg·h/mL
O=c1[nH]cc(F)c(=O)[nH]1  viability (PC-9; cell growth or viability, CCK-8; 50 µM): 31.9%
O=C1CCC(N2C(=O)c3cccc(NCc4cn(Cc5ccc(-c6nc7cc(-c8ccccc8)ccn7c6Nc6ccc(C(=O)O)cc6)cc5)nn4)c3C2=O)C(=O)N1 (stereo not drawn)  CC50 (HCT-116; cell growth or viability; 72 h): 193 µM
